This passage reports Ki results from ChEMBL document CHEMBL1139266, “Sulfonamido-aryl ethers as bradykinin B1 receptor antagonists” (Bioorg Med Chem Lett, 2009).

The target in assay [1] is T1, B1 bradykinin receptor (Homo sapiens, UniProt P46663).
T1 sequence (P46663 whole entry): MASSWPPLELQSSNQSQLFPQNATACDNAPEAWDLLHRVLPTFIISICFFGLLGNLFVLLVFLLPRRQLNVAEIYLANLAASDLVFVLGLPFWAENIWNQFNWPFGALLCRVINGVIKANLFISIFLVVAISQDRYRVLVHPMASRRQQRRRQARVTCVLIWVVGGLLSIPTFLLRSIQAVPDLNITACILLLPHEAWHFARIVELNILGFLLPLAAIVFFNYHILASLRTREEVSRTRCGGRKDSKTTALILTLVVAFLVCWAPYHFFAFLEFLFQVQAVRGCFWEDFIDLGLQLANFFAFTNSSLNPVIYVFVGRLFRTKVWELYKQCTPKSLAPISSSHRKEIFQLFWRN
The assay is described as follows: Displacement of [3H]desArg from human B1 in human WI 38 cells. Format: cell-based. A digest of the protocol:
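WI-38 fibroblasts, 50,000/well, grown overnight and primed with IL-1b 100 units/mL for 3 h to induce B1. Binding used ~1 nM [3H]-desArg10kallidin in HEPES/HBSS pH 7.4 with phenanthroline and bacitracin, 1 h at 4 °C, 0.5% final DMSO. Nonspecific binding was defined with 3 µM desArg10kallidin. Cells washed, SDS-solubilized and scintillation counted; logistic fit gave IC50, converted to Ki, ≥3 determinations.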

The target in assay [2] is T1, B1 bradykinin receptor. Briefly: Antagonist activity at human cloned B1 receptor expressed in african green monkey COS7 cells by calcium mobilization assay. The class given is functional, cell-based, COS-7. A digest of the protocol:
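Cos-7 cells (DMEM, 10% FBS, 37 °C, 6% CO2) transiently electroporated with 16 µg human B1 cDNA plus 50 µg aequorin cDNA, plated 12,000 cells/well and used 2–3 days later. Compounds serially diluted from 2 mM DMSO stocks in half-log steps, six concentrations in triplicate. Coelenterazine-loaded cells received compounds in HEPES assay buffer. Read-out was aequorin calcium luminescence, with desArg10HOE140 standards for basal and partial inhibition. Ki reported.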
(In general: Calcium assays in cells follow changes in intracellular calcium, usually with a dye or a luminescent sensor.)

Consider `O=C(O)CCNC(=O)CN(CCOc1ccc2c(c1)CCC2)S(=O)(=O)c1ccc(Cl)cc1Cl`, for which, in assay [1], the Ki was 410 nM. For the compound `COc1cc(CN(CC(=O)NCc2ccccc2Cl)S(=O)(=O)c2ccc(CN(C)C)cc2)ccc1OCC(C)C`, the Ki in assay [2] is 497 nM; in assay [1], 93 nM. In the case of `O=C(O)CCNC(=O)CN(CCOc1cccc(Cl)c1)S(=O)(=O)c1ccc(Cl)cc1Cl`, affinity in assay [1] was put at a Ki of 1090 nM. Same read-out and setting: in the case of `COCCCNC(=O)CN(CCOc1ccc2c(c1)CCC2)S(=O)(=O)c1ccc(Cl)cc1Cl` it was 1210 nM; in that of `CNC(=O)CN(CCOc1ccc2c(c1)CCC2)S(=O)(=O)c1ccc(Cl)cc1Cl`, 2200 nM. On to `COc1cc(CN(CC(=O)NCc2ccccc2Cl)S(=O)(=O)c2ccc(CN3CCOCC3)cc2)ccc1OCC(C)C`, for which the values for the Ki in assay [2] and in assay [1] were 463 nM and 149 nM, respectively. On to `O=C(O)CCNC(=O)CN(CCOc1ccccc1)S(=O)(=O)c1ccc(Cl)cc1Cl`, for which the affinity in assay [1] corresponds to a Ki of 13000 nM.

Take `COc1ccccc1CCNC(=O)CN(CCOc1ccc2c(c1)OCO2)S(=O)(=O)c1ccc(Cl)cc1Cl`: the Ki in assay [1] amounted to 210 nM.

In assay [1], `CC(C)COc1ccc(CN(CC(=O)NCc2ccccc2Cl)S(=O)(=O)c2ccc(CN3CCN(C)CC3)cc2)cc1` gave a Ki of 113 nM. With `O=C(O)CCNC(=O)CN(CCOc1ccc2c(c1)OCO2)S(=O)(=O)c1ccc(Cl)cc1Cl`, in assay [1], the affinity corresponds to a Ki of 1570 nM. With `CC(C)COc1ccc(CN(CC(=O)NCc2ccccc2Cl)S(=O)(=O)c2ccc(CN3CCN(C)CC3)cc2)cc1Cl`, the Ki in assay [2] stood at 188 nM; in assay [1] it was 21 nM. The corresponding values for `COc1cc(CN(CC(=O)NCc2ccccc2Cl)S(=O)(=O)c2ccc(CN3CCN(C)CC3)cc2)ccc1OCC(C)C` are 37 nM and 11 nM. The like results for `COc1cc(CN(CC(=O)NCc2ccccc2Cl)S(=O)(=O)c2ccc(CN3CCCCC3)cc2)ccc1OCC(C)C` were, in that order, 267 nM and 34 nM.

By Ki is commonly meant a dissociation constant, usually derived from enzyme kinetics or from competition with a known ligand.
